Assay outcomes (PubChem BioAssay)
Beta apoptosis – beta cell apoptosis inhibition. protection from apoptosis, % (test concentration not listed). 0.8% of 300,000 active. INS-1E cytokine-induced death, ATP luminescence, 48 h; percent of positive-control rescue, neutral wells zero. AID 435005;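 active = Every replicate reaches about 75%, or at least half do and their mean reaches it too, limit read from the data; inconclusive = At least half of replicates reach the limit but their mean does not; inactive = Under half of replicates reach the limit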;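 also: 0% = cytokine-treated negative control wells and 100% = positive control rescue; higher means more ATP so stronger rescue from cytokine killing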
T cruzi repl – blocks replication of Trypanosoma cruzi; T. cruzi beta-gal in NIH3T3, luminescence, 90 h; inhibition, % (concentration not given with the values); 1.4% of 300,000 active;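 active = mean inhibition across valid replicates above about 55%, limit read from the data; inconclusive = mean below that limit but half or more replicates reach it; inactive = mean below it, under half of replicates reach it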;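 also: signal also drops with host cell toxicity which is not excluded here; 0% = plate median of DMSO wells and 100% = zero luminescence signal; higher percent means less beta-gal luminescence so fewer parasites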
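Test system: β-gal T. cruzi (Tulahuen C4) inside NIH/3T3 cells / Quantity: 5,000 cells/well / Measured by: luminescence from GalScreen with 0.05% NP40, read after 60 min / Medium: DMEM plus 2% FBS / Measure: parasite load inhibition, % / Reagent: Tulahuen C4 trypomastigotes, 5000/well / Schedule: co-culture of at least 90 h after 3 h attachment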
SKKanGAS inh – blocks kanamycin growth of S. pyogenes SKKanGAS strain; BacTiter-Glo, 6 h; inhibition, % at 7.5 µM; 1.3% of 300,000 active; AID 1662;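 active = mean replicate score, as percent of positive control median, at least 50; inconclusive = mean below 50 but one replicate at or above 50; inactive = mean and every replicate below 50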;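 also: strain carries kanamycin resistance gene driven by streptokinase promoter and grows in 40 µg/ml kanamycin; loss of luminescence reflects streptokinase promoter inhibition or plain growth inhibition; 0% = median of DMSO wells and 100% = positive control at its reference dose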
Lmaj promast – Leishmania major promastigote growth inhibition; Leishmania major promastigotes, resazurin fluorescence viability; inhibition, % at 10 µM; 9% of 200,000 active; in the data active = inhibition above about 50%;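 also: promastigotes grown with compound for 44 hours at 28 °C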
Mdm2 MdmX PPI – inhibitors of human Mdm2/MdmX interaction. O15151+Q00987. SaOS-2 split-luciferase Mdm2/MdmX complementation, luminescence. inhibition, % at 8 µM. 3% of 330,000 active. AID 485346;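 active = inhibition of at least 50% at 8 µM in the primary screen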
Target sequence (O15151 whole entry, looked up): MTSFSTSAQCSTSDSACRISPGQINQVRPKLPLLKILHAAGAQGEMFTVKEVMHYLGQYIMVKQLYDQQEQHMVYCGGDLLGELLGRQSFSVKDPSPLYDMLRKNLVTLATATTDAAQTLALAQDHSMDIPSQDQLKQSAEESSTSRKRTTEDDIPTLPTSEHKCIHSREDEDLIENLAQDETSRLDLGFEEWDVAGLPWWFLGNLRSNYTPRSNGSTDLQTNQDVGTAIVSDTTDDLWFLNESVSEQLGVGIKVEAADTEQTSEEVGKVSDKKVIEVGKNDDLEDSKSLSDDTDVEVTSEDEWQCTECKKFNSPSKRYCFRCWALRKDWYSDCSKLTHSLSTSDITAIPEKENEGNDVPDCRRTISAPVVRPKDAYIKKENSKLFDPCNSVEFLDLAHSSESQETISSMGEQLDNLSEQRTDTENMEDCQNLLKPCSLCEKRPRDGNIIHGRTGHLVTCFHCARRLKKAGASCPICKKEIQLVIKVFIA
Target sequence (Q00987 whole entry, looked up): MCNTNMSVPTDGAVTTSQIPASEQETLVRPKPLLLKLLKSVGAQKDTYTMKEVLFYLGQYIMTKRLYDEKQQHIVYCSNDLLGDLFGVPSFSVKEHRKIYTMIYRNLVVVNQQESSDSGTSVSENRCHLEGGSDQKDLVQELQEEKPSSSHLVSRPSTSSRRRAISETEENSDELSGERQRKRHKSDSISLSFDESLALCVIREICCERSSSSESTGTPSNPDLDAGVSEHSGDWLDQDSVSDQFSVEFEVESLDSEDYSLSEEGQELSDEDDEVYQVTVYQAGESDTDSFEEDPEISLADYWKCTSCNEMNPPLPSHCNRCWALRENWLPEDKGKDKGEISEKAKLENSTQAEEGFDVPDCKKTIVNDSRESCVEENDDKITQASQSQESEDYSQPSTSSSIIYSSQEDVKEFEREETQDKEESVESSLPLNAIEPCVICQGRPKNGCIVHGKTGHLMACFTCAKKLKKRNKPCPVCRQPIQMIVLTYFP
CSC inhib – cancer stem cell inhibition; cancer stem cell-like cells viability, luminescence; 1.1% of 300,000 active; inhibition, % at 7.5 µM; in the data active = inhibition above about 75%; inconclusive = no clear call, values can overlap the other calls; tested in HMLE shEcad cells
* hit, by the source's call. Rows were chosen to be rich in hits. Some 9.4% of all compounds tested hit in one or more screens of this group.

For O=C(c1ccc2c(c1)N(Cc1ccccc1)C(=O)c1ccccc1S2)N1CCCC1 the results were Beta apoptosis 5, T cruzi repl 28, SKKanGAS inh -2, Lmaj promast 8, Mdm2 MdmX PPI 20 and CSC inhib -1.
`CCn1c(SCC(=O)Nc2ccc(OC)cc2)nc2nc3c(cc2c1=O)CCCC3` gave Beta apoptosis 146*, T cruzi repl 1, SKKanGAS inh 6, Mdm2 MdmX PPI 37 and CSC inhib 57.
For Cc1c(OCC(=O)N2CCC(C(=O)O)CC2)ccc2c1oc(=O)c1ccccc12 the results were T cruzi repl inconclusive, SKKanGAS inh 7, Mdm2 MdmX PPI -16 and CSC inhib -2.
CCn1c(=O)c(C(=O)NNC(=O)c2cccc(Cl)c2)c(O)c2ccccc21 was read as Beta apoptosis 11, T cruzi repl -2, SKKanGAS inh 103* and Mdm2 MdmX PPI 23.
For COc1ccc(-c2nnc(OC)c3ccccc23)cc1 the results were Beta apoptosis -3, T cruzi repl -1, SKKanGAS inh -4, Mdm2 MdmX PPI 29 and CSC inhib -9.
Screening CCSc1nnc(-c2sc3nnc(-c4ccccc4)c(-c4ccccc4)c3c2N)o1 returned Beta apoptosis 19, T cruzi repl 43, SKKanGAS inh 12, Lmaj promast 28, Mdm2 MdmX PPI 18 and CSC inhib 120*.
CCc1cc2cc(C)cc(C)c2nc1Cl was read as Beta apoptosis -6, T cruzi repl -5, SKKanGAS inh -4, Lmaj promast 0, Mdm2 MdmX PPI 17 and CSC inhib -3.
For COc1ccccc1C1NC=C([N+](=O)[O-])C=C1[N+](=O)[O-] (stereo unspecified) the results were Beta apoptosis 3, T cruzi repl 78*, SKKanGAS inh -2, Lmaj promast 29 and Mdm2 MdmX PPI 15.
`Cc1ccccc1N=Nc1c(C)[nH]n(-c2ccccc2)c1=O` gave Lmaj promast -6.
CCN(C(=O)COC(=O)CSc1ccccc1)c1c(N)n(Cc2ccccc2)c(=O)[nH]c1=O was read as Beta apoptosis -4, T cruzi repl -6, SKKanGAS inh -10, Mdm2 MdmX PPI -12 and CSC inhib 2.
`COc1cccc(CNC(=O)C2CCN(S(=O)(=O)N3CCC(C)CC3)CC2)c1` gave Beta apoptosis 8, T cruzi repl -5, SKKanGAS inh -11, Mdm2 MdmX PPI 8 and CSC inhib 1.
Cc1ccc(CS(=O)Cc2ccc(C(=O)NC3CCCCC3)o2)cc1 (stereo unspecified) was read as Beta apoptosis -12, T cruzi repl 5, SKKanGAS inh 3, Mdm2 MdmX PPI 2 and CSC inhib 16.
Cc1ccc(S(=O)(=O)N2CCOCC2)cc1NC(=O)c1cc2c(s1)CCC2 was read as Beta apoptosis -3, T cruzi repl 52, SKKanGAS inh -4, Lmaj promast 21, Mdm2 MdmX PPI -8 and CSC inhib 6.
CCN(CC)C(=S)Nc1ccc(Cl)c(Cl)c1 was read as Beta apoptosis -11, T cruzi repl -52, SKKanGAS inh 19, Lmaj promast 62*, Mdm2 MdmX PPI 11 and CSC inhib -42.
CCC(=O)c1ccc(OCC(O)CN2CCN(C(c3ccccc3)c3ccccc3)CC2)cc1 (stereo unspecified) was read as Beta apoptosis -3, T cruzi repl 35, SKKanGAS inh 1, Lmaj promast 60*, Mdm2 MdmX PPI 12 and CSC inhib -14.
`COc1ccc(Br)c(C(=O)Nc2ccc(F)cc2)c1` gave T cruzi repl -6, SKKanGAS inh 1 and Mdm2 MdmX PPI -4.
`Cc1ccc(S(=O)(=O)N(CCC(=O)N2CCOCC2)c2ccccc2)cc1` gave Mdm2 MdmX PPI 18.
`CC1CCc2c(sc3nc(CN4CCOCC4)nc(Sc4ccccc4)c23)C1` (stereo unspecified) gave Beta apoptosis -10, T cruzi repl 22, SKKanGAS inh 30, Lmaj promast 7, Mdm2 MdmX PPI 5 and CSC inhib 84*.
For COc1ccccc1NC(=O)N1CCc2[nH]c3ccc(Cl)cc3c2C1 the results were Beta apoptosis 0, T cruzi repl 22, SKKanGAS inh -4, Lmaj promast 95*, Mdm2 MdmX PPI 34 and CSC inhib 48.
For COC(=O)[C@]1(Cc2ccccc2)N[C@H](CN(C)C(C)=O)[C@@H]2C(=O)N(Cc3ccccc3)C(=O)[C@@H]21 the results were Mdm2 MdmX PPI 9.
Cc1ccccc1OCc1ccc(C(=O)N2CCOCC2)o1 was read as Beta apoptosis 0, T cruzi repl -2, SKKanGAS inh 1, Mdm2 MdmX PPI -12 and CSC inhib -12.
`Cc1ccc(N2CCN(C(=O)c3nn(C)c4c3CS(=O)(=O)c3ccccc3-4)CC2)c(C)c1` gave Beta apoptosis -4, T cruzi repl 9, SKKanGAS inh 9, Mdm2 MdmX PPI 41 and CSC inhib -10.
O=C(C[n+]1ccccc1)NNc1ccccc1 was read as Beta apoptosis -3, T cruzi repl 21, SKKanGAS inh 0, Mdm2 MdmX PPI 1 and CSC inhib 114*.
COc1ccc(F)cc1C(=O)C1CCCN(Cc2ccc3c(c2)OCCO3)C1 (stereo unspecified) was read as Beta apoptosis -8, T cruzi repl 41, SKKanGAS inh 5, Lmaj promast 104*, Mdm2 MdmX PPI 20 and CSC inhib 11.
Cc1ncsc1C(=O)N1N=C2/C(=C/c3ccccc3)CCCC2C1c1ccccc1 (stereo unspecified) was read as Beta apoptosis 6, T cruzi repl 21, SKKanGAS inh 30, Lmaj promast 99*, Mdm2 MdmX PPI 27 and CSC inhib 36.
`CCCn1c(=N)n(CC(O)COc2cccc(C)c2)c2ccccc21` (stereo unspecified) gave Beta apoptosis 19, T cruzi repl 11, SKKanGAS inh 4, Lmaj promast 96*, Mdm2 MdmX PPI 35 and CSC inhib 13.
For Fc1ccc(COc2ccc(Br)cc2CNCc2ccncc2)cc1 the results were Beta apoptosis 0, T cruzi repl 71*, SKKanGAS inh -4, Lmaj promast 97* and Mdm2 MdmX PPI 0.
`CS(=O)(=O)N(CC(=O)O)c1ccc(C23CC4CC(CC(C4)C2)C3)cc1` gave Beta apoptosis 0, T cruzi repl -11, SKKanGAS inh -1, Mdm2 MdmX PPI -3 and CSC inhib -30.
`O=C(N/N=C/c1cccc2ccccc12)c1ccncc1` gave T cruzi repl -3, SKKanGAS inh 5, Mdm2 MdmX PPI 10 and CSC inhib -10.
